Measurements published in ChEMBL document CHEMBL3421619, “Nicotinic Acid Adenine Dinucleotide Phosphate Analogues Substituted on the Nicotinic Acid and Adenine Ribosides. Effects on ReceptorMediated Ca²⁺ Release” (J Med Chem, 2015).

Columns and labels:
[1] = Desensitization of NAADP receptor in Strongylocentrotus purpuratus egg homogenates assessed as inhibition of NAADP-induced Ca2+ release pre-treated for 7 mins before NAADP addition by Fluo-3 dye based fluorometric assay
Summary of the method: (§1)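 S. purpuratus egg homogenates pretreated 7 min with varying analogue concentrations, then challenged with saturating NAADP (1 μM); Ca2+ release read by fluo-3 fluorescence (ex 490/em 535 nm); IC50 for inhibition of release from concentration–response, triplicate, reported ± SEM with n; fold values relative to NAADP.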

[2] = Activation of NAADP receptor in Strongylocentrotus purpuratus egg homogenates assessed as Ca2+ release by Fluo-3 dye based fluorometric assay
Summary of the method: (§2)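 Egg homogenate microsomes from S. purpuratus loaded with Ca2+ in presence of ATP and 3 μM fluo-3; analogue added at a range of concentrations and released Ca2+ read as fluorescence increase (excitation 490 nm, emission 535 nm) on a plate reader; pH 7.2; triplicate; EC50 from concentration–response; fold values relative to NAADP.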

[3] = tested on: Strongylocentrotus purpuratus; experiment: Desensitization of NAADP receptor in Strongylocentrotus purpuratus egg homogenates assessed as inhibition of NAADP-induced Ca2+ release pre-treated for 7 mins before NAADP addition by Fluo-3 dye based fluorometric assay relative to NAADP; summary of the method: as §1
[4] = Displacement of [32P]NAADP from NAADP receptor in Strongylocentrotus purpuratus egg homogenates incubated for 90 mins by liquid scintillation counting method
Summary of the method: (§3)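 Competition binding in filter plates: S. purpuratus egg homogenate incubated 90 min simultaneously with 0.2 nM [32P]NAADP and seven concentrations of test ligand; filtered, washed, filter-bound radioactivity counted by liquid scintillation; IC50 ± SEM with n; fold values relative to NAADP.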

[5] = tested on: Strongylocentrotus purpuratus; experiment: Activation of NAADP receptor in Strongylocentrotus purpuratus egg homogenates assessed as Ca2+ release by Fluo-3 dye based fluorometric assay relative to NAADP; summary of the method: as §2
[6] = tested on: Strongylocentrotus purpuratus; experiment: Displacement of [32P]NAADP from NAADP receptor in Strongylocentrotus purpuratus egg homogenates incubated for 90 mins by liquid scintillation counting method relative to NAADP; summary of the method: as §3
[7] = tested on: Strongylocentrotus purpuratus; experiment: Ratio of activation of NAADP receptor in Strongylocentrotus purpuratus egg homogenates by Ca2+ release assay to IC50 for NAADP receptor in Strongylocentrotus purpuratus egg homogenates by [32P]NAADP binding assay
[8] = tested on: Strongylocentrotus purpuratus; experiment: Ratio of activation of NAADP receptor in Strongylocentrotus purpuratus egg homogenates by Ca2+ release assay to IC50 for desensitization of NAADP receptor in Strongylocentrotus purpuratus egg homogenates by Ca2+ release assay
[9] = Activation of NAADP receptor in sea urchin egg homogenates assessed as Ca2+ release; format: tissue-based, Echinoidea; summary of the method: as §2

Row | Compound | EC50 [2] [µM] | IC50 [4] [µM] | Ratio EC50 [5] | Ratio IC50 [6] | Ratio [7] | EC50 [9] [nM] | IC50 [1] [nM] | Ratio IC50 [3] | Ratio [8]
1 | CC(C)(C)OC(=O)NCCCc1cc(C(=O)O)c[n+]([C@H]2O[C@@H](COP(=O)(O)OP(=O)([O-])OC[C@H]3O[C@@H](n4cnc5c(N)ncnc54)[C@H](OP(=O)(O)O)[C@@H]3O)[C@H](O)[C@@H]2O)c1 | 160 | 3.27 | 6200 | 8840 | – | – | 942 | 2000 | –
2 | [N-]=[N+]=NCCCc1cc(C(=O)O)c[n+]([C@H]2O[C@@H](COP(=O)(O)OP(=O)([O-])OC[C@H]3O[C@@H](n4cnc5c(N)ncnc54)[C@H](OP(=O)(O)O)[C@@H]3O)[C@H](O)[C@@H]2O)c1 | 30.7 | 0.0563 | 1190 | 152 | – | – | 45.6 | 97 | –
3 | NCCCc1cc(C(=O)O)c[n+]([C@H]2O[C@@H](COP(=O)(O)OP(=O)([O-])OC[C@H]3O[C@@H](n4cnc5c(N)ncnc54)[C@H](OP(=O)(O)O)[C@@H]3O)[C@H](O)[C@@H]2O)c1 | > 1000 | > 1000 | > 33300 | > 2e+06 | – | – | 674000 | 1.43e+06 | –
4 | CC(=O)NCCCc1cc(C(=O)O)c[n+]([C@H]2O[C@@H](COP(=O)(O)OP(=O)([O-])OC[C@H]3O[C@@H](n4cnc5c(N)ncnc54)[C@H](OP(=O)(O)O)[C@@H]3O)[C@H](O)[C@@H]2O)c1 | 41.7 | 1.8 | 1620 | 4880 | – | – | 1230 | 2620 | –
5 | [N-]=[N+]=Nc1cc(C(=O)O)c[n+]([C@H]2O[C@@H](COP(=O)(O)OP(=O)([O-])OC[C@H]3O[C@@H](n4c(Br)nc5c(N)ncnc54)[C@H](OP(=O)(O)O)[C@@H]3O)[C@H](O)[C@@H]2O)c1 | 1360 | 0.372 | 52800 | 1000 | – | – | 576 | 1220 | –

Stronger by EC50 [2], values ahead:

Row | EC50 [2] [µM] | IC50 [4] [µM] | Ratio EC50 [5] | Ratio IC50 [6] | Ratio [7] | EC50 [9] [nM] | Compound | IC50 [1] [nM] | Ratio IC50 [3] | Ratio [8]
6 | 0.709 | 0.0157 | 27.5 | 42.4 | – | – | Nc1ncnc2c1nc(Br)n2[C@@H]1O[C@H](COP(=O)([O-])OP(=O)(O)OC[C@@H]2O[C@H]([n+]3cccc(C(=O)O)c3)[C@@H](O)[C@H]2O)[C@@H](O)[C@H]1OP(=O)(O)O | 15.3 | 32.6 | –
7 | 0.0477 | 0.0007 | 1.8 | 1.9 | – | – | [N-]=[N+]=Nc1nc2c(N)ncnc2n1[C@@H]1O[C@H](COP(=O)([O-])OP(=O)(O)OC[C@@H]2O[C@H]([n+]3cccc(C(=O)O)c3)[C@@H](O)[C@H]2O)[C@@H](O)[C@H]1OP(=O)(O)O | 0.6 | 1.3 | –
8 | 4.43 | 0.049 | 172 | 132 | – | – | Nc1ncnc2c1ncn2[C@@H]1O[C@H](COP(=O)([O-])OP(=O)(O)OC[C@@H]2O[C@H]([n+]3cc(CCCO)cc(C(=O)O)c3)[C@@H](O)[C@H]2O)[C@@H](O)[C@H]1OP(=O)(O)O | 122 | 260 | –
9 | 0.151 | 0.0068 | 5.9 | 18.4 | 100 | – | CSc1cc(C(=O)O)c[n+]([C@H]2O[C@@H](COP(=O)(O)OP(=O)([O-])OC[C@H]3O[C@@H](n4cnc5c(N)ncnc54)[C@H](OP(=O)(O)O)[C@@H]3O)[C@H](O)[C@@H]2O)c1 | 4.2 | 8.9 | 100
10 | 0.0258 | 0.00037 | – | – | – | 20 | Nc1ncnc2c1ncn2[C@@H]1O[C@H](COP(=O)(O)OP(=O)(O)OC[C@@H]2O[C@H]([n+]3cccc(C(=O)[O-])c3)[C@@H](O)[C@H]2O)[C@@H](O)[C@H]1OP(=O)(O)O [NICOTINIC ACID ADENINE DINUCLEOTIDE PHOSPHATE] | 0.47 | – | –
11 | 1.93 | 0.0189 | 74.9 | 51 | – | – | Nc1ncnc2c1ncn2[C@@H]1O[C@H](COP(=O)([O-])OP(=O)(O)OC[C@@H]2O[C@H]([n+]3cc(O)cc(C(=O)O)c3)[C@@H](O)[C@H]2O)[C@@H](O)[C@H]1OP(=O)(O)O | 23.1 | 49.1 | –
12 | 0.626 | 0.015 | 24.3 | 40.5 | – | – | CC(=O)Nc1cc(C(=O)O)c[n+]([C@H]2O[C@@H](COP(=O)(O)OP(=O)([O-])OC[C@H]3O[C@@H](n4cnc5c(N)ncnc54)[C@H](OP(=O)(O)O)[C@@H]3O)[C@H](O)[C@@H]2O)c1 | 21.5 | 45.7 | –
